Measurements from ChEMBL document CHEMBL4138201, “Synthesis and biological evaluation of sulfur-containing shikonin oxime derivatives as potential antineoplastic agents” (Eur J Med Chem, 2018).
Calls of active or inactive are those of the source. No cut-off for these calls is given here.

How the values were obtained:
[1] = Induction of NO release in phosphate buffer at pH 7.4 at 0.1 mM measured after 1 hr in presence of N-acetylcysteine by Griess assay; format: functional
How it was run: (§1)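 Percentage of NO released in vitro measured by Griess assay against a standard curve. Incubation in 0.5 mM N-acetylcysteine, read hourly from 1 to 6 h.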

[2] = Induction of NO release in phosphate buffer at pH 7.4 at 0.1 mM measured after 6 hrs in presence of N-acetylcysteine by Griess assay; format: functional; how it was run: as §1
[3] = Induction of NO release in phosphate buffer at pH 7.4 at 0.1 mM measured after 3 hrs in presence of N-acetylcysteine by Griess assay; format: functional; how it was run: as §1
MGC-803 = test: Cytotoxicity against human MGC803 cells after 48 hrs by MTT assay; format: functional, cell-based; settings: MGC-803, 48 h
How it was run: (§2)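 MTT colorimetric assay. Shikonin and 5-fluorouracil served as reference agents. IC₅₀ obtained by linear regression of each compound's concentration–response curve.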

Bel-7402 = test: Cytotoxicity against human Bel7402 cells after 48 hrs by MTT assay; format: functional, cell-based; settings: Bel-7402, 48 h; how it was run: as §2
[4] = Induction of NO release in phosphate buffer at pH 7.4 at 0.1 mM measured after 5 hrs in presence of N-acetylcysteine by Griess assay; format: functional; how it was run: as §1
[5] = Induction of NO release in phosphate buffer at pH 7.4 at 0.1 mM measured after 4 hrs in presence of N-acetylcysteine by Griess assay; format: functional; how it was run: as §1
[6] = Induction of NO release in phosphate buffer at pH 7.4 at 0.1 mM measured after 2 hrs in presence of N-acetylcysteine by Griess assay; format: functional; how it was run: as §1
HCT-15 [7] = test: Cytotoxicity against human HCT15 cells after 48 hrs by MTT assay; format: functional, cell-based; settings: HCT-15, 48 h; how it was run: as §2
MCF7 = test: Cytotoxicity against human MCF7 cells after 48 hrs by MTT assay; format: functional, cell-based; settings: MCF7, 48 h; how it was run: as §2
[8] = Cytotoxicity against human HSF cells after 48 hrs by MTT assay; format: cell-based; how it was run: as §2
HCT-15 [9] = test: Cell cycle arrest in human HCT15 cells assessed assessed as accumulation at G2/M phase at 0.5 to 1.0 uM after 24 hrs by propidium iodide staining-based flow cytometric method; format: functional; settings: in the assay text read “accumulation at G1 phase” for “accumulation at G2/M phase”
How it was run: (§3)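 HCT-15 cells seeded in 6-well plates, exposed to 0, 0.5 or 1.0 µM for 24 h, then harvested and stained with propidium iodide. DNA content read by flow cytometry and G1, S and G2/M fractions calculated. Comparison with untreated control by Student's t-test.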

HCT-15 [10] = test: Induction of apoptosis in human HCT15 cells assessed as necrotic cells at 1 uM after 24 hrs by Annexin-V-FITC/propidium iodide staining based flow cytometry (reference value: 0.005%); format: functional
HCT-15 [11] = test: Induction of apoptosis in human HCT15 cells assessed as viable cells at 2 uM after 24 hrs by Annexin-V-FITC/propidium iodide staining based flow cytometry (reference value: 90.4%); format: functional; settings: HCT-15, 24 h, read-out: Activity
HCT-15 [12] = test: Induction of apoptosis in human HCT15 cells assessed as viable cells at 0.5 uM after 24 hrs by Annexin-V-FITC/propidium iodide staining based flow cytometry (reference value: 90.4%); format: functional; settings: HCT-15, 24 h, read-out: Activity
HCT-15 [13] = test: Induction of apoptosis in human HCT15 cells assessed as early apoptotic cells at 2 uM after 24 hrs by Annexin-V-FITC/propidium iodide staining based flow cytometry (reference value: 2.97%); format: functional
HCT-15 [14] = test: Induction of apoptosis in human HCT15 cells assessed as chromatin condensation up to 1.0 uM after 24 hrs by Hoechst 33342 staining-based fluorescence microscopic method; format: functional, cell-based
How it was run: (§4)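 HCT-15 cells incubated 24 h at 0, 0.5 or 1.0 µM, then stained with Hoechst 33342. Nuclei examined by fluorescence for fragmentation, chromatin condensation and staining intensity.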

HCT-15 [15] = test: Induction of apoptosis in human HCT15 cells assessed as increase in Bax protein expression up to 2 uM after 24 hrs by Western blot analysis; format: functional, cell-based
How it was run: (§5)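 Protein extracted from HCT-15 cells after 24 h at 0, 0.5, 1.0 or 2.0 µM. Bcl-2, Bax and cleaved caspase-3 and -9 immunoblotted, band ratios quantified by densitometry. Student's t-test used.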

HCT-15 [16] = test: Induction of apoptosis in human HCT15 cells assessed as early apoptotic cells at 1 uM after 24 hrs by Annexin-V-FITC/propidium iodide staining based flow cytometry (reference value: 2.97%); format: functional
HCT-15 [17] = test: Induction of apoptosis in human HCT15 cells assessed as downregulation of Bcl2 expression at 2 uM after 24 hrs by Western blot analysis; format: functional, cell-based; how it was run: as §5
HCT-15 [18] = test: Induction of apoptosis in human HCT15 cells assessed as increase in cleaved caspase-3 levels after 24 hrs by Western blot analysis; format: functional, cell-based; how it was run: as §5
HCT-15 [19] = test: Cell cycle arrest in human HCT15 cells assessed assessed as accumulation at G1 phase at 0.5 uM after 24 hrs by propidium iodide staining-based flow cytometric method (reference value: 36.7%); format: functional; how it was run: as §3
HCT-15 [20] = test: Induction of apoptosis in human HCT15 cells assessed as necrotic cells at 0.5 uM after 24 hrs by Annexin-V-FITC/propidium iodide staining based flow cytometry (reference value: 0.005%); format: functional
HCT-15 [21] = test: Induction of apoptosis in human HCT15 cells assessed as necrotic cells at 2 uM after 24 hrs by Annexin-V-FITC/propidium iodide staining based flow cytometry (reference value: 0.005%); format: functional
HCT-15 [22] = test: Induction of apoptosis in human HCT15 cells after 24 hrs by Annexin-V-FITC/propidium iodide staining based flow cytometry; format: functional, cell-based
HCT-15 [23] = test: Cell cycle arrest in human HCT15 cells assessed assessed as accumulation at G1 phase at 1.0 uM after 24 hrs by propidium iodide staining-based flow cytometric method (reference value: 36.7%); format: functional; how it was run: as §3
HCT-15 [24] = test: Induction of apoptosis in human HCT15 cells assessed as early apoptotic cells at 0.5 uM after 24 hrs by Annexin-V-FITC/propidium iodide staining based flow cytometry (reference value: 2.97%); format: functional
HCT-15 [25] = test: Cell cycle arrest in human HCT15 cells assessed assessed as accumulation at S phase at 0.5 to 1.0 uM after 24 hrs by propidium iodide staining-based flow cytometric method; format: functional; settings: in the assay text read “accumulation at G1 phase” for “accumulation at S phase”; how it was run: as §3
HCT-15 [26] = test: Induction of apoptosis in human HCT15 cells assessed as nuclear fragmentation up to 1.0 uM after 24 hrs by Hoechst 33342 staining-based fluorescence microscopic method; format: functional, cell-based; how it was run: as §4
HCT-15 [27] = test: Induction of apoptosis in human HCT15 cells assessed as late apoptotic cells at 0.5 uM after 24 hrs by Annexin-V-FITC/propidium iodide staining based flow cytometry (reference value: 6.59%); format: functional
HCT-15 [28] = test: Induction of apoptosis in human HCT15 cells assessed as viable cells at 1 uM after 24 hrs by Annexin-V-FITC/propidium iodide staining based flow cytometry (reference value: 90.4%); format: functional; settings: HCT-15, 24 h, read-out: Activity
HCT-15 [29] = test: Induction of apoptosis in human HCT15 cells assessed as late apoptotic cells at 1 uM after 24 hrs by Annexin-V-FITC/propidium iodide staining based flow cytometry (reference value: 6.59%); format: functional
HCT-15 [30] = test: Induction of apoptosis in human HCT15 cells assessed as increase in cleaved caspase-9 levels after 24 hrs by Western blot analysis; format: functional, cell-based; how it was run: as §5
HCT-15 [31] = test: Induction of apoptosis in human HCT15 cells assessed as late apoptotic cells at 2 uM after 24 hrs by Annexin-V-FITC/propidium iodide staining based flow cytometry (reference value: 6.59%); format: functional

## COc1ccc(C(=O)SC(CC=C(C)C)c2cc(OC)c3c(c2OC)/C(=N/O)C=C/C3=N\O)cc1 (stereo unspecified)
[1]
  Activity: 0.038%
[2]
  Activity: 0.053%
[3]
  Activity: 0.058%
MGC-803
  IC50: 0.93 µM
Bel-7402
  IC50: 1.09 µM
[4]
  Activity: 0.059%
[5]
  Activity: 0.064%
[6]
  Activity: 0.045%
HCT-15 [7]
  IC50: 0.61 µM
MCF7
  IC50: 17.1 µM
[8]
  IC50: > 50 µM

## COc1ccc(C(=O)SC(CC=C(C)C)c2cc(OC)c3c(c2OC)/C(=N/O)C=C/C3=N\O)cc1OC (stereo unspecified)
[1]
  Activity: 0.041%
[2]
  Activity: 0.065%
[3]
  Activity: 0.063%
MGC-803
  IC50: 1.17 µM
Bel-7402
  IC50: 0.66 µM
[4]
  Activity: 0.073%
[5]
  Activity: 0.079%
[6]
  Activity: 0.05%
HCT-15 [7]
  IC50: 0.39 µM
MCF7
  IC50: 14.9 µM
[8]
  IC50: > 50 µM

## COc1cc(C(=O)SC(CC=C(C)C)c2cc(OC)c3c(c2OC)/C(=N/O)C=C/C3=N\O)cc(OC)c1OC (stereo unspecified)
HCT-15 [9]
  Activity: Active
HCT-15 [10]
  Activity: 0.021%
HCT-15 [11]
  viability at 2 µM: 22.4%
HCT-15 [12]
  viability at 0.5 µM: 86%
[1]
  Activity: 0.049%
HCT-15 [13]
  Activity: 20.1%
HCT-15 [14]
  Activity: Active
[2]
  Activity: 0.079%
HCT-15 [15]
  Activity: Active
HCT-15 [16]
  Activity: 18.3%
[3]
  Activity: 0.076%
HCT-15 [17]
  Activity: Active
HCT-15 [18]
  Activity: Dose-dependent effect
MGC-803
  IC50: 0.86 µM
HCT-15 [19]
  Activity: 44.1%
HCT-15 [20]
  Activity: 0.018%
HCT-15 [21]
  Activity: 0.088%
Bel-7402
  IC50: 0.45 µM
[4]
  Activity: 0.084%
HCT-15 [22]
  Activity: Dose-dependent effect
HCT-15 [23]
  Activity: 49.9%
[5]
  Activity: 0.091%
HCT-15 [24]
  Activity: 4.56%
HCT-15 [25]
  Activity: Active
HCT-15 [26]
  Activity: Active
HCT-15 [27]
  Activity: 9.43%
[6]
  Activity: 0.063%
HCT-15 [28]
  viability at 1 µM: 58%
HCT-15 [29]
  Activity: 23.7%
HCT-15 [30]
  Activity: Dose-dependent effect
HCT-15 [7]
  IC50: 0.27 µM
MCF7
  IC50: 9.23 µM
HCT-15 [31]
  Activity: 57.3%
[8]
  IC50: > 50 µM

## COc1cc(C(CC=C(C)C)SC(=O)c2cccc(F)c2)c(OC)c2c1/C(=N/O)C=C/C2=N\O (stereo unspecified)
MGC-803
  IC50: 6.47 µM
Bel-7402
  IC50: 8.9 µM
HCT-15 [7]
  IC50: 2.71 µM
MCF7
  IC50: 38.9 µM
[8]
  IC50: > 50 µM

## COc1cc(C(CC=C(C)C)SC(=O)c2ccncc2)c(OC)c2c1/C(=N/O)C=C/C2=N\O (stereo unspecified)
MGC-803
  IC50: 19.4 µM
Bel-7402
  IC50: 26.8 µM
HCT-15 [7]
  IC50: 7.32 µM
MCF7
  IC50: > 50 µM
[8]
  IC50: > 50 µM

## COc1cc(C(CC=C(C)C)SC(=O)c2ccccc2Cl)c(OC)c2c1/C(=N/O)C=C/C2=N\O (stereo unspecified)
MGC-803
  IC50: 1.69 µM
Bel-7402
  IC50: 0.87 µM
HCT-15 [7]
  IC50: 0.53 µM
MCF7
  IC50: 19.2 µM
[8]
  IC50: > 50 µM
